“And” between values parts separate entries of the source, which are not always exact repeats. Equal values may be shown once. “Also recorded” adds a separate entry of the source.
Experiments:
UGT1A1 = conditions: cited from earlier work
[1] = test system: refractory solid malignancies; assay: Tumor response per RECIST v1.0; format: in vivo, human
[2] = Exposure-toxicity relationship, sigmoid E-max model; format: in vivo, human
Method in brief: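 Patients received a 1-h IV infusion of test compound daily × 5 every 21 days. Toxicity measure was the cycle 1 nadir of ANC and platelets, expressed as % decrease. Exposure metrics were total test compound AUC (day 1, cycle 1) and administered daily dosage level. Total rather than lactone parameters were used.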

CYP3A4 = conditions: in-vitro data; cited from earlier work
[3] = Plasma pharmacokinetics of AR-67 lactone and carboxylate; format: in vivo, human; conditions: for Cmax, total: observed at 45 min of 1-hr infusion
Method in brief: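 Test compound was given as a 1-h IV infusion daily × 5. Heparinized blood was drawn on days 1 and 4 of cycle 1: pre-dose, 5, 45 and 65 min, and 1.5, 2, 4, 6, 8 and 24 h after infusion start. Plasma lactone and carboxylate were quantified by validated HPLC-fluorescence. Parameters were noncompartmental. Cmax was the observed 45-min value. Half-life required ≥3 elimination-phase points.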

[4] = cycle 1, all patients, sigmoid E-max model
[5] = total AR-67 AUC day 1 of cycle 1, sigmoid E-max model
[6] = day 1 cycle 1, 1.2 mg/m^2 (n=2), mean
[7] = day 1 cycle 1, 1.67 mg/m^2 (n=3), mean
[8] = day 1 cycle 1, 2.34 mg/m^2 (n=3), mean
[9] = day 1 cycle 1, 3.23 mg/m^2 (n=3), mean
[10] = day 1 cycle 1, 4.5 mg/m^2 (n=1)
[11] = day 1 cycle 1, 6.3 mg/m^2 (n=1)
[12] = day 1 cycle 1, 7.5 mg/m^2 (n=7), mean
[13] = day 1 cycle 1, 8.9 mg/m^2 (n=4), mean
[14] = day 1 cycle 1, 12.4 mg/m^2 (n=2), mean
[15] = day 4 cycle 1, 1.2 mg/m^2 (n=1)
[16] = day 4 cycle 1, 1.67 mg/m^2 (n=3), mean
[17] = day 4 cycle 1, 2.34 mg/m^2 (n=3), mean
[18] = day 4 cycle 1, 3.23 mg/m^2 (n=3), mean
[19] = day 4 cycle 1, 4.5 mg/m^2 (n=1)
[20] = day 4 cycle 1, 6.3 mg/m^2 (n=1)
[21] = day 4 cycle 1, 7.5 mg/m^2 (n=7), mean
[22] = day 4 cycle 1, 8.9 mg/m^2 (n=4), mean
[23] = day 4 cycle 1, 12.4 mg/m^2 (n=2), mean

CC[C@@]1(O)C(=O)OCc2c1cc1n(c2=O)Cc2c-1nc1ccc(O)cc1c2[Si](C)(C)C(C)(C)C [AR-67, 7-t-butyldimethylsilyl-10-hydroxycamptothecin]
UGT1A1 mediated glucuronidation (UGT1A1): does not undergo | subjects with stable disease ([1]; 22 subjects evaluable): Four | duration of prolonged partial response ([1]; one patient): > 16 months | response per RECIST v1.0 ([1]; one subject, squamous cell carcinoma of the lung (NSCLC), dosage level 5.5, ten cycles): prolonged partial response | time after end of cycle 10 with partial response maintained ([1]; recurrent NSCLC patient, 10 cycles, as of this writing): ≥ 7 months | dosage level ED50 (95% CI) for % decrease in ANC [2, 4]: 6.1 (4.3 – 8.7) mg/m^2 | dosage level ED50 (95% CI) for % decrease in platelets [2, 4]: 4.9 (3.2 – 7.6) mg/m^2 | AUC ED50 (95% CI) for % decrease in ANC [2, 5]: 323.6 (231.9 – 451.6) hr*ng/mL | AUC ED50 (95% CI) for % decrease in platelets [2, 5]: 364.2 (249.4 – 531.9) hr*ng/mL | substrate for CYP3A4 (CYP3A4): is a substrate | clearance with increasing dosage ([3]; 1.2–12.4 mg/m^2/day): clearance was constant | decrease in AUC between days 1 and 4 ([3]; all patients, dexamethasone co-treatment): ~ 20% | drug accumulation on day 4 ([3]; daily × 5 dosing, cycle 1): No drug accumulation was observed; also recorded: no evidence of accumulation | Clearancetotal [3, 6]: 13.8 L/hr/m^2 | Lactone AUC(0−∞) [3, 6]: 81 ng·h/mL | Total AUC(0−∞) [3, 6]: 88 ng·h/mL | Vss, total [3, 6]: 7.4 L/m^2 | Cmax, total [3, 6]: 77.6 ng/mL | Clearancetotal [3, 7]: 13.2 L/hr/m^2 | Lactone AUC(0−∞) [3, 7]: 117 ng·h/mL | Total AUC(0−∞) [3, 7]: 128 ng·h/mL | Vss, total [3, 7]: 13.1 L/m^2 | Cmax, total [3, 7]: 96.9 ng/mL | Clearancetotal [3, 8]: 14.1 L/hr/m^2 | Lactone AUC(0−∞) [3, 8]: 186 ng·h/mL | Total AUC(0−∞) [3, 8]: 201 ng·h/mL | Vss, total [3, 8]: 13.5 L/m^2 | Cmax, total [3, 8]: 158.9 ng/mL | Clearancetotal [3, 9]: 11.6 L/hr/m^2 | Lactone AUC(0−∞) [3, 9]: 269 ng·h/mL | Total AUC(0−∞) [3, 9]: 290 ng·h/mL | Vss, total [3, 9]: 9.6 L/m^2 | Cmax, total [3, 9]: 221.9 ng/mL | Clearancetotal [3, 10]: 21 L/hr/m^2 | Lactone AUC(0−∞) [3, 10]: 179 ng·h/mL | Total AUC(0−∞) [3, 10]: 214 ng·h/mL | Vss, total [3, 10]: 32.7 L/m^2 | Cmax, total [3, 10]: 117.8 ng/mL | Clearancetotal [3, 11]: 12.9 L/hr/m^2 | Lactone AUC(0−∞) [3, 11]: 334 ng·h/mL | Total AUC(0−∞) [3, 11]: 490 ng·h/mL | Vss, total [3, 11]: 51.6 L/m^2 | Cmax, total [3, 11]: 168.5 ng/mL | Clearancetotal [3, 12]: 13.1 L/hr/m^2 | Lactone AUC(0−∞) [3, 12]: 498 ng·h/mL | T(1/2)total [3, 12]: 1.4 h | Total AUC(0−∞) [3, 12]: 581 ng·h/mL | Vss, total [3, 12]: 18.7 L/m^2 | Cmax, total [3, 12]: 349.7 ng/mL | Clearancetotal [3, 13]: 18.9 L/hr/m^2 | Lactone AUC(0−∞) [3, 13]: 471 ng·h/mL | T(1/2)total [3, 13]: 1.6 h | Total AUC(0−∞) [3, 13]: 502 ng·h/mL | Vss, total [3, 13]: 30.1 L/m^2 | Cmax, total [3, 13]: 290.6 ng/mL | Clearancetotal [3, 14]: 15.8 L/hr/m^2 | Lactone AUC(0−∞) [3, 14]: 686 ng·h/mL | T(1/2)total [3, 14]: 1.1 h | Total AUC(0−∞) [3, 14]: 786 ng·h/mL | Vss, total [3, 14]: 18.1 L/m^2 | Cmax, total [3, 14]: 464.7 ng/mL | Clearancetotal ([3]; day 1 cycle 1, All dosage levels (N=26), mean): 14.5 ±4.1 L/hr/m^2 and 14.5 L/hr/m^2 | T(1/2)total ([3]; day 1 cycle 1, All dosage levels, mean): 1.4 h | Clearancetotal [3, 15]: 23.6 L/hr/m^2 | Lactone AUC(0−∞) [3, 15]: 49 ng·h/mL | Total AUC(0−∞) [3, 15]: 51 ng·h/mL | Vss, total [3, 15]: 15.6 L/m^2 | Cmax, total [3, 15]: 51.6 ng/mL | Clearancetotal [3, 16]: 16.7 L/hr/m^2 | Lactone AUC(0−∞) [3, 16]: 109 ng·h/mL | Total AUC(0−∞) [3, 16]: 115 ng·h/mL | Vss, total [3, 16]: 16.3 L/m^2 | Cmax, total [3, 16]: 74.6 ng/mL | Clearancetotal [3, 17]: 15.3 L/hr/m^2 | Lactone AUC(0−∞) [3, 17]: 137 ng·h/mL | Total AUC(0−∞) [3, 17]: 154 ng·h/mL | Vss, total [3, 17]: 7.9 L/m^2 | Cmax, total [3, 17]: 137.8 ng/mL | Clearancetotal [3, 18]: 13.3 L/hr/m^2 | Lactone AUC(0−∞) [3, 18]: 236 ng·h/mL | Total AUC(0−∞) [3, 18]: 255 ng·h/mL | Vss, total [3, 18]: 10.6 L/m^2 | Cmax, total [3, 18]: 195 ng/mL | Clearancetotal [3, 19]: 24.2 L/hr/m^2 | Lactone AUC(0−∞) [3, 19]: 149 ng·h/mL | Total AUC(0−∞) [3, 19]: 186 ng·h/mL | Vss, total [3, 19]: 45.3 L/m^2 | Cmax, total [3, 19]: 82.5 ng/mL | Clearancetotal [3, 20]: 14.7 L/hr/m^2 | Lactone AUC(0−∞) [3, 20]: 327 ng·h/mL | Total AUC(0−∞) [3, 20]: 429 ng·h/mL | Vss, total [3, 20]: 35.3 L/m^2 | Cmax, total [3, 20]: 166.4 ng/mL | Clearancetotal [3, 21]: 16.8 L/hr/m^2 | Lactone AUC(0−∞) [3, 21]: 411 ng·h/mL | T(1/2)total [3, 21]: 1.8 h | Total AUC(0−∞) [3, 21]: 478 ng·h/mL | Vss, total [3, 21]: 25.6 L/m^2 | Cmax, total [3, 21]: 308.6 ng/mL | Clearancetotal [3, 22]: 18.6 L/hr/m^2 | Lactone AUC(0−∞) [3, 22]: 397 ng·h/mL | T(1/2)total [3, 22]: 1.4 h | Total AUC(0−∞) [3, 22]: 507 ng·h/mL | Vss, total [3, 22]: 27.5 L/m^2 | Cmax, total [3, 22]: 276.7 ng/mL | Clearancetotal [3, 23]: 19.8 L/hr/m^2 | Lactone AUC(0−∞) [3, 23]: 551 ng·h/mL | T(1/2)total [3, 23]: 1.7 h | Total AUC(0−∞) [3, 23]: 663 ng·h/mL | Vss, total [3, 23]: 28.9 L/m^2 | Cmax, total [3, 23]: 358.5 ng/mL | Clearancetotal ([3]; day 4 cycle 1, All dosage levels (N=25), mean): 17.4 ±5.2 L/hr/m^2 and 17.4 L/hr/m^2 | T(1/2)total ([3]; day 4 cycle 1, All dosage levels, mean): 1.6 h | lactone form as share of the total AR-67 AUC (lactone + carboxylate) ([3]; human plasma, mean (±SD)): 87.5% and ~ 87.5% | increase of mean clearance of total AR-67 from day 1 to day 4 ([3]; p=0.0031, Wilcoxon signed rank): 20% | elimination half-life ([3]; patients, iv): ~ 1.4 hr | elimination profile ([3]; plasma, MTD cohort): bi-exponential profile | share of the total concentration in the lactone form ([3]; plasma, at each time point, all patients): Greater than 80%

From publication PMC2831464 (Clinical cancer research : an official journal of the …, 2010)
